Data published in ChEMBL document CHEMBL4014336 (J Med Chem, 2017).

system: Mus musculus; assay: In vivo inhibition of 11beta-HSD1 in po dosed non-fasting diet-induced obese mouse assessed as decrease in corticosterone excursion in plasma pretreated for 60 mins followed by DHC administration measured up to 120 mins by enzyme immunosorbent assay; format: functional; conditions: not given
In short: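 Nonfasting diet-induced obese male mice, groups of n = 6 matched for body weight; tail bleed at −60 min, then oral vehicle (0.5% Methocel, 0.1% Tween 80 in water) or drug. At 60 min, bleed and oral DHC 10 mg/kg. Bleeds at 30, 60 and 120 min post-DHC. Plasma corticosterone measured by enzyme immunosorbent assay; drug levels in terminal bleed.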

For `O=C(CC1(c2ccccc2)C2CC3CC1CC(C2)C3O)N1CC(O)C1` (stereo in doubt; form 2), the inhibition was “Dose-dependent effect”.

target: 11-beta-hydroxysteroid dehydrogenase 1 (Mus musculus, UniProt P50172); conditions: not given
Sequence (P50172 whole entry): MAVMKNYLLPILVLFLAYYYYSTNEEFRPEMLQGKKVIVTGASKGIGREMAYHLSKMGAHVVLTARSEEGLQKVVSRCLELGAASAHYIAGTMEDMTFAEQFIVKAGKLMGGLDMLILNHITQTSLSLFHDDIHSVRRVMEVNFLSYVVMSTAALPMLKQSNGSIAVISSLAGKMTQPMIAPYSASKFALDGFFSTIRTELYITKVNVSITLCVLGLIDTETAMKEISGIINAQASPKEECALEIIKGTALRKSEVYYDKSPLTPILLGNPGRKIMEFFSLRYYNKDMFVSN

Going from `O=C(CC1(c2ccccc2)C2CC3CC1CC(C2)C3O)N1CC(O)C1` (racemic) [BMS-816336] to `O=C(CC1(c2ccc(F)cc2)C2CC3CC1CC(C2)C3O)N1CC(O)C1` (stereo in doubt), the IC50 rises from 0.068 µM to 0.15 µM (2.2-fold).

Going from `O=C(CC1(c2ccc(F)cc2)C2CC3CC(C2)CC1C3)N1CC[C@H]1CO` (stereo partly specified) to `O=C(CC1(c2ccc(F)cc2)C2CC3CC(C2)CC1C3)N1CC[C@@H]1CO` (stereo partly specified), the IC50 falls from 1.85 µM to 0.012 µM (150-fold).

`O=C(CC1(c2ccc(F)cc2)C2CC3CC1CC(C2)C3O)N1CC(O)C1` (racemic) showed an IC50 of 0.043 µM.

system: not listed separately; assay: Inhibition of cynomolgus monkey 11beta-HSD1; design: species or system Macaca fascicularis; conditions: not given

First: O=C(CC1(c2ccc(F)cc2)C2CC3CC1CC(C2)C3O)N1CC(O)C1 (stereo in doubt)
Second: O=C(CC1(c2ccccc2)C2CC3CC1CC(C2)C3O)N1CC(O)C1 (stereo in doubt; form 1)
The IC50 of the first is 1.5-fold higher: 0.0248 µM for the first, 0.016 µM for the second.

`O=C(CC1(c2ccc(F)cc2)C2CC3CC1CC(C2)C3O)N1CC(O)C1` (single isomer, unassigned; enantiomer 2) gave an IC50 of 0.0069 µM.

system: not listed separately; assay: Metabolic stability in human liver microsomes assessed as UGT-mediated glucuronidation of compound by measuring half life in presence of UDPGA; format: ADME; conditions: not given
In short: (§1)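 Liver microsomal glucuronidation incubations in the presence of UDPGA; parent half-life determined.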

`Fc1ccc(C2(Cc3nnn[nH]3)C3CC4CC(C3)CC2C4)cc1` (stereo unspecified) and `NC(=O)CC1(c2ccc(F)cc2)C2CC3CC(C2)CC1C3` (stereo unspecified) cannot be ordered by half-life: over 2 h for the first, over 2 h for the second.

system: not listed separately; assay: Metabolic stability in mouse liver microsomes assessed as UGT-mediated glucuronidation of compound by measuring half life in presence of UDPGA; format: ADME; conditions: not given; in short: as §1

`Fc1ccc(C2(Cc3nnn[nH]3)C3CC4CC(C3)CC2C4)cc1` (stereo unspecified) and `NC(=O)CC1(c2ccc(F)cc2)C2CC3CC(C2)CC1C3` (stereo unspecified) cannot be ordered by half-life: over 1 h for the first, over 2 h for the second.

system: not listed separately; assay: (§2) Metabolic stability in human liver microsomes assessed as parent compound remaining after 10 mins; format: ADME, microsome; conditions: liver microsomes, read-out: Stability
In short: (§3)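 Parent compound remaining after a 10 min incubation with human, mouse or rat liver microsomes.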

`N#CC12CC3CC(C1)C(CC(=O)N1CC(O)C1)(c1ccc(F)cc1)C(C3)C2` (stereo unspecified) and `COC12CC3CC(C1)C(CC(=O)N1CC(O)C1)(c1ccc(F)cc1)C(C3)C2` (stereo unspecified) cannot be ordered by remaining at 10 min: 62% for the first, 27 to 72% for the second.

Compared with `O=C(CC1(c2ccccc2)C2CC3CC1CC(C2)C3O)N1CC(O)C1` (racemic) [BMS-816336], `Cc1ccccc1C1(CC(=O)N2CC(O)C2)C2CC3CC1CC(C2)C3O` (racemic) is lower in remaining at 10 min: 88% for the first, 62% for the second.

First: CS(=O)(=O)c1ccc(C2(CC(=O)N3CC(O)C3)C3CC4CC2CC(C3)C4O)cc1 (racemic)
Second: Cc1ccc(C2(CC(=O)N3CC(O)C3)C3CC4CC2CC(C3)C4O)cc1 (racemic)
The remaining at 10 min of the first is higher: 100% for the first, 75% for the second.

First: O=C(CC1(Cc2ccccc2)C2CC3CC1CC(C2)C3O)N1CC(O)C1 (racemic)
Second: O=C(CC1(c2ccc(F)cc2)C2CC3CC1CC(C2)C3O)N1CC(O)C1 (racemic)
The remaining at 10 min of the first is lower: 63% for the first, 95% for the second.

Compared with `O=C(CC1(c2ccc(F)cc2)C2CC3CC(C2)CC1(O)C3)N1CC(O)C1` (racemic), `NC(=O)C12CC3CC(C1)C(CC(=O)N1CC(O)C1)(c1ccc(F)cc1)C(C3)C2` (stereo unspecified) is higher in remaining at 10 min: 25% for the first, 82 to 100% for the second.

With `CC1(O)C2CC3CC1CC(C2)C3(CC(=O)N1CC(O)C1)c1ccc(F)cc1` (racemic) the remaining at 10 min was 84%.

system: Liver; assay: as §2; format: ADME, microsome; conditions: microsomes, 10 min; in short: as §3

First: O=C(CC1(c2ccc(F)cc2)C2CC3CC1CC(C2)C3O)N1CC(O)C1 (stereo in doubt)
Second: O=C(CC1(c2ccccc2)C2CC3CC1CC(C2)C3O)N1CC(O)C1 (stereo in doubt; form 1)
The Stability of the first is lower: 85% for the first, 89% for the second.

In the case of `O=C(CC1(c2ccc(F)cc2)C2CC3CC1CC(C2)C3O)N1CC(O)C1` (single isomer, unassigned; enantiomer 2), the Stability is reported as 90%.

system: not listed separately; assay: (§4) Metabolic stability in mouse liver microsomes assessed as parent compound remaining after 10 mins; format: ADME, microsome; conditions: liver microsomes, read-out: Stability; in short: as §3

`N#CC12CC3CC(C1)C(CC(=O)N1CC(O)C1)(c1ccc(F)cc1)C(C3)C2` (stereo unspecified) and `COC12CC3CC(C1)C(CC(=O)N1CC(O)C1)(c1ccc(F)cc1)C(C3)C2` (stereo unspecified) cannot be ordered by remaining at 10 min: 42% for the first, 17 to 55% for the second.

Compared with `O=C(CC1(c2ccccc2)C2CC3CC1CC(C2)C3O)N1CC(O)C1` (racemic) [BMS-816336], `Cc1ccccc1C1(CC(=O)N2CC(O)C2)C2CC3CC1CC(C2)C3O` (racemic) is lower in remaining at 10 min: 82% for the first, 77% for the second.

Going from `CS(=O)(=O)c1ccc(C2(CC(=O)N3CC(O)C3)C3CC4CC2CC(C3)C4O)cc1` (racemic) to `Cc1ccc(C2(CC(=O)N3CC(O)C3)C3CC4CC2CC(C3)C4O)cc1` (racemic), the remaining at 10 min falls from 100% to 72%.

Compared with `O=C(CC1(Cc2ccccc2)C2CC3CC1CC(C2)C3O)N1CC(O)C1` (racemic), `O=C(CC1(c2ccc(F)cc2)C2CC3CC1CC(C2)C3O)N1CC(O)C1` (racemic) is higher in remaining at 10 min: 33% for the first, 92% for the second.

Compared with `O=C(CC1(c2ccc(F)cc2)C2CC3CC(C2)CC1(O)C3)N1CC(O)C1` (racemic), `NC(=O)C12CC3CC(C1)C(CC(=O)N1CC(O)C1)(c1ccc(F)cc1)C(C3)C2` (stereo unspecified) is higher in remaining at 10 min: 11% for the first, 73 to 77% for the second.

In the case of `CC1(O)C2CC3CC1CC(C2)C3(CC(=O)N1CC(O)C1)c1ccc(F)cc1` (racemic), the remaining at 10 min is reported as 66%.

system: Liver; assay: as §4; format: ADME, microsome; conditions: microsomes, 10 min; in short: as §3

First: O=C(CC1(c2ccc(F)cc2)C2CC3CC1CC(C2)C3O)N1CC(O)C1 (stereo in doubt)
Second: O=C(CC1(c2ccccc2)C2CC3CC1CC(C2)C3O)N1CC(O)C1 (stereo in doubt; form 1)
The Stability of the first is higher: 78% for the first, 65% for the second.

`O=C(CC1(c2ccc(F)cc2)C2CC3CC1CC(C2)C3O)N1CC(O)C1` (single isomer, unassigned; enantiomer 2) showed a Stability of 82%.

system: not listed separately; assay: (§5) Metabolic stability in rat liver microsomes assessed as parent compound remaining after 10 mins; format: ADME, microsome; conditions: liver microsomes, read-out: Stability; in short: as §3

Compared with `N#CC12CC3CC(C1)C(CC(=O)N1CC(O)C1)(c1ccc(F)cc1)C(C3)C2` (stereo unspecified), `COC12CC3CC(C1)C(CC(=O)N1CC(O)C1)(c1ccc(F)cc1)C(C3)C2` (stereo unspecified) is lower in remaining at 10 min: 46% for the first, 6 to 14% for the second.

Going from `CS(=O)(=O)c1ccc(C2(CC(=O)N3CC(O)C3)C3CC4CC2CC(C3)C4O)cc1` (racemic) to `Cc1ccc(C2(CC(=O)N3CC(O)C3)C3CC4CC2CC(C3)C4O)cc1` (racemic), the remaining at 10 min falls from 98% to 26%.

Compared with `O=C(CC1(Cc2ccccc2)C2CC3CC1CC(C2)C3O)N1CC(O)C1` (racemic), `Cc1ccccc1C1(CC(=O)N2CC(O)C2)C2CC3CC1CC(C2)C3O` (racemic) is higher in remaining at 10 min: 3% for the first, 25% for the second.

First: O=C(CC1(c2ccc(F)cc2)C2CC3CC(C2)CC1(O)C3)N1CC(O)C1 (racemic)
Second: NC(=O)C12CC3CC(C1)C(CC(=O)N1CC(O)C1)(c1ccc(F)cc1)C(C3)C2 (stereo unspecified)
The remaining at 10 min of the first is lower: 2% for the first, 62 to 79% for the second.

Work on `CC1(O)C2CC3CC1CC(C2)C3(CC(=O)N1CC(O)C1)c1ccc(F)cc1` (racemic) yielded a remaining at 10 min of 47%.

system: Liver; assay: as §5; format: ADME, microsome; conditions: microsomes, 10 min; in short: as §3

First: O=C(CC1(c2ccccc2)C2CC3CC1CC(C2)C3O)N1CC(O)C1 (racemic) [BMS-816336]
Second: O=C(CC1(c2ccc(F)cc2)C2CC3CC1CC(C2)C3O)N1CC(O)C1 (stereo in doubt)
The Stability of the first is higher: 72% for the first, 58% for the second.

First: O=C(CC1(c2ccc(F)cc2)C2CC3CC1CC(C2)C3O)N1CC(O)C1 (single isomer, unassigned; enantiomer 2)
Second: O=C(CC1(c2ccccc2)C2CC3CC1CC(C2)C3O)N1CC(O)C1 (stereo in doubt; form 1)
The Stability of the first is higher: 75% for the first, 36% for the second.

Molecule `O=C(CC1(c2ccc(F)cc2)C2CC3CC1CC(C2)C3O)N1CC(O)C1` (racemic) has a Stability of 88%.

target: T1, Nuclear receptor subfamily 1 group I member 2 (Homo sapiens, UniProt O75469); assay: Activation of PXR (unknown origin); format: ADME; conditions: not given
T1 sequence (O75469 whole entry): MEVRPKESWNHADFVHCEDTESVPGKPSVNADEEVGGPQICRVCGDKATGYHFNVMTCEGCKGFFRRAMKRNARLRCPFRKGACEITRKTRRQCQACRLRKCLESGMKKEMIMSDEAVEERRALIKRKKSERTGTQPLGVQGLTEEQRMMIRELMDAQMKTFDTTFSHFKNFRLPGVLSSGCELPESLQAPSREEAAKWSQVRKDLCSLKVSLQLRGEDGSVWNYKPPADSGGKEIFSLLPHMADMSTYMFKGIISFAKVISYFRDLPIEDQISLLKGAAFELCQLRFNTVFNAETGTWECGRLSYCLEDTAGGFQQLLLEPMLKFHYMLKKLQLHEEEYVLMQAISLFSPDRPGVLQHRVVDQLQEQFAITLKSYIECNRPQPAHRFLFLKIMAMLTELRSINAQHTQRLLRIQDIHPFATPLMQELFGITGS
In short: (§6)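 PXR transactivation assay; EC50 and maximal activation (Ymax, % of control) reported.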

`N#CC12CC3CC(C1)C(CC(=O)N1CC(O)C1)(c1ccc(F)cc1)C(C3)C2` (stereo unspecified) and `COC12CC3CC(C1)C(CC(=O)N1CC(O)C1)(c1ccc(F)cc1)C(C3)C2` (stereo unspecified) cannot be ordered by EC50: over 50 µM for the first, over 50 µM for the second.

`O=C(CC1(c2ccc(F)cc2)C2CC3CC(C2)CC1(O)C3)N1CC(O)C1` (racemic) and `NC(=O)C12CC3CC(C1)C(CC(=O)N1CC(O)C1)(c1ccc(F)cc1)C(C3)C2` (stereo unspecified) cannot be ordered by EC50: over 50 µM for the first, over 50 µM for the second.

In the case of `O=C(CC1(c2ccc(F)cc2)C2CC3CC1CC(C2)C3O)N1CC(O)C1` (racemic), the EC50 is reported as over 50 µM.

target: PXR (Homo sapiens, UniProt O75469); assay: Activation of PXR (unknown origin) relative to control; format: ADME; conditions: not given; in short: as §6

Molecule `O=C(CC1(c2ccc(F)cc2)C2CC3CC1CC(C2)C3O)N1CC(O)C1` (racemic) has an Emax of 4%.
